Active and inactive are the calls of the source. No cut-off for these calls is given here.
Experiments:
[1] = Degree of specificity expressed as the ratio of I50 of AChE to I50 of ChAT
Summary of the method: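 Ratio of AChE I50 to ChAT I50. ChAT: partially purified rat brain enzyme, 3 min at 37 °C, 0.1 mM [14C]acetyl-CoA, 5 mM choline. AChE: commercial enzyme, 10 min at 37 °C, [14C]acetylcholine, 1% Triton-X. Radiometric read-out for both; inhibitors tested 10^-3–10^-8 M.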

[2] = biological target: T1, Choline O-acetyltransferase (Rattus norvegicus, UniProt P32738); assay: (§1) Inhibition of choline acetyltransferase (ChAT) activity; conditions: read-out: I50
T1 sequence (P32738 whole entry): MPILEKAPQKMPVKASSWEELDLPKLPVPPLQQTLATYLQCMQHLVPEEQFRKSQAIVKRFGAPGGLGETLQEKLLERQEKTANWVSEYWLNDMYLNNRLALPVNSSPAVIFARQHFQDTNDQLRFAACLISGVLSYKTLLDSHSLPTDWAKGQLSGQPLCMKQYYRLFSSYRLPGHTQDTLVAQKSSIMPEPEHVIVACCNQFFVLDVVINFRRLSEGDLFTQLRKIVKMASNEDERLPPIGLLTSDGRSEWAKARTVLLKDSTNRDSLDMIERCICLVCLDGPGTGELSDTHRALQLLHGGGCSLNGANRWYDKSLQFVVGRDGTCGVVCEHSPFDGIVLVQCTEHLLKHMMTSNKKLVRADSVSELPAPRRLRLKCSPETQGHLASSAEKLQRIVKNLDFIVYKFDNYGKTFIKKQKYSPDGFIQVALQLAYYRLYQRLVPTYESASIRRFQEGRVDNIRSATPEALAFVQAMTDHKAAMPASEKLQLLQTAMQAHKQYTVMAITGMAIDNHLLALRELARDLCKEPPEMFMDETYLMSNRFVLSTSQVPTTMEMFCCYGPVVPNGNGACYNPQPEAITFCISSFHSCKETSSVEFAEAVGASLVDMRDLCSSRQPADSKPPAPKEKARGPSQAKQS

[3] = biological target: T2, Acetylcholinesterase (Rattus norvegicus) (UniProt P37136)
T2 sequence (whole entry): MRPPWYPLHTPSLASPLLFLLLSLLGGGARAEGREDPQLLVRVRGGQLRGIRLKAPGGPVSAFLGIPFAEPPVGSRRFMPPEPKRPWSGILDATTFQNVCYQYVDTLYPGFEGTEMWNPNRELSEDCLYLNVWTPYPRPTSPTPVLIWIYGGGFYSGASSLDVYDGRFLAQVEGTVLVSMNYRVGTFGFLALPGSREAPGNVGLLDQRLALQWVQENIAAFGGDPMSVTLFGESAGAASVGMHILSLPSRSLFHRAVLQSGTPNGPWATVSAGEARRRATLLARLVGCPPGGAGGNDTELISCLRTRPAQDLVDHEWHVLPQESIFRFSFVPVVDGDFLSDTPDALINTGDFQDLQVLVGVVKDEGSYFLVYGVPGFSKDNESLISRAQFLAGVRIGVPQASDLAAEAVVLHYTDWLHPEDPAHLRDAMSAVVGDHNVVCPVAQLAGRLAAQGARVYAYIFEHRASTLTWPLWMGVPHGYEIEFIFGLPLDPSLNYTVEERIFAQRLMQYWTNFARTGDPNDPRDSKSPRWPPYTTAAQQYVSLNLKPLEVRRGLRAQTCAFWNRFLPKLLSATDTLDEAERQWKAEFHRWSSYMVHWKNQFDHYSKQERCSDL

[4] = biological target: T3, Acetylcholinesterase (Rattus norvegicus, UniProt P37136); assay: Inhibition of acetylcholinesterase (AChE) activity; conditions: read-out: I50
T3 sequence (P37136 whole entry): T2 sequence (whole entry)

[5] = biological target: T1, Choline O-acetyltransferase; assay: as §1; conditions: read-out: I50; remark: listed apart in the source
Summary of the method: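 Rat brain enzyme, partially purified (through CM-Sephadex batch elution), stored -20 °C, diluted for linear kinetics. Radiolabelled product counted by scintillation. Inhibitors tested 10^-3–10^-8 M; I50 reported.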

[6] = biological target: T4, Choline O-acetyltransferase (Rattus norvegicus) (UniProt P32738); assay: Inhibition of choline acetyltransferase (ChAT) activity; NI is no inhibition observed up to 0.001 M
T4 sequence (whole entry): T1 sequence (P32738 whole entry)

Row | SMILES | Ratio [1] | IC50 [2] | I50 [3] | IC50 [4] | IC50 [5] | I50 [6]
1 | C(=C\c1cccc2ccccc12)/c1ccncc1 | > 26 | 38 µM | inactive |  |  | 
2 | NC(=O)NC(=O)C[n+]1ccc(/C=C/c2cccc3ccccc23)cc1 | 38 | 3.7 µM |  | 140 µM |  | 
3 | Cc1cnccc1/C=C/c1cccc2ccccc12 | > 25 | 40 µM | inactive |  |  | 
4 | O=C(CO)C[n+]1ccc(/C=C/c2cccc3ccccc23)cc1 | > 200 | 3 µM |  |  |  | 
5 | CCOC(=O)C[n+]1ccc(/C=C/c2cccc3ccccc23)cc1 | 32 | 1 µM |  | 32 µM |  | 
6 | CCCC[n+]1ccc(/C=C/c2cccc3ccccc23)cc1 | 11 | 0.37 µM |  | 3.9 µM |  | 
7 | Cc1c[n+](CCO)ccc1/C=C/c1cccc2ccccc12 | 16 | 1.7 µM |  | 27 µM |  | 
8 | NCCC[n+]1ccc(/C=C/c2cccc3ccccc23)cc1 | 42 | 5.3 µM |  | 220 µM |  | 
9 | NC(=O)NC(=O)CBr |  |  | inactive |  | 130 µM | 
10 | OCCC[n+]1ccc(/C=C/c2cccc3ccccc23)cc1 | 28 | 1.3 µM |  | 36 µM |  | 
11 | CC(=O)C[n+]1ccc(/C=C/c2cccc3ccccc23)cc1 | 8 | 3.7 µM |  | 31 µM |  | 
12 | C[N+]1=CC=NC1/C=C/c1cccc2ccccc12 (stereo not given) |  |  |  | 51 µM |  | inactive
13 | O=C(CBr)C[n+]1ccc(/C=C/c2cccc3ccccc23)cc1 | 4 | 10 µM |  | 40 µM |  | 
14 | C[n+]1ccc(/C=C/c2cccc3ccccc23)cc1 | 77 | 0.39 µM |  | 30 µM |  | 
15 | CCC[n+]1ccc(/C=C/c2cccc3ccccc23)cc1 | 92 | 0.19 µM |  | 17.5 µM |  | 
16 | CCCCCCC(C)OC(=O)CC(=O)C[n+]1ccc(/C=C/c2cccc3ccccc23)cc1 (stereo not given) | 7 | 50 µM |  | 350 µM |  | 
17 | NC(=O)C[n+]1ccc(/C=C/c2cccc3ccccc23)cc1 | 296 | 0.27 µM |  | 80 µM |  | 
18 | O=C(O)C[n+]1ccc(/C=C/c2cccc3ccccc23)cc1 | > 22 | 46 µM | inactive |  |  | 
19 | Cc1c[n+](CCN)ccc1/C=C/c1cccc2ccccc12 | 6 | 5 µM |  | 30 µM |  | 
20 | CCOC(=O)C[n+]1ccc(/C=C/c2cccc3ccccc23)c(C)c1 | 8 | 1.2 µM |  | 10 µM |  | 
21 | CCOC(=O)C(C(=O)OCC)[n+]1ccc(/C=C/c2cccc3ccccc23)cc1 | 24 | 21 µM |  | 500 µM |  | 
22 | OCC[n+]1ccc(/C=C/c2cccc3ccccc23)cc1 | 40 | 1.7 µM |  | 68 µM |  | 
23 | CCNC(=O)NC(=O)C[n+]1ccc(/C=C/c2cccc3ccccc23)cc1 | 33 | 3.9 µM |  | 130 µM |  | 
24 | NCC[n+]1ccc(/C=C/c2cccc3ccccc23)cc1 | 16 | 3.9 µM |  | 64 µM |  | 
25 | CCNC(=O)NC(=O)CBr |  |  | inactive |  | 250 µM | 
26 | O=C(O)CC[n+]1ccc(/C=C/c2cccc3ccccc23)cc1 | 25 | 40 µM |  | 1000 µM |  | 
27 | Cc1c[n+](CC(N)=O)ccc1/C=C/c1cccc2ccccc12 | 132 | 0.34 µM |  | 45 µM |  | 
28 | Cc1c[n+](CCC(=O)O)ccc1/C=C/c1cccc2ccccc12 | 17 | 45 µM |  | 750 µM |  | 

— ChEMBL document CHEMBL1124246, “Evaluation of the side arm of (naphthylvinyl)pyridinium inhibitors of choline acetyltransferase” (J Med Chem, 1988)
